Source: ChEMBL document CHEMBL1129409, “5-HT1D receptor agonist properties of novel 2-[5-[[(trifluoromethyl)sulfonyl]oxy]indolyl]ethylamines and their use as synthetic intermediates” (J Med Chem, 1996)

How the values were obtained:
[1] = target: T1, 5-hydroxytryptamine receptor 1D (Homo sapiens, UniProt P28221); test: Displacement of [3H]-5-HT from human 5-hydroxytryptamine 1D receptor alpha expressed in HEK 293 cells; format: cell-based, HEK293
Summary of the method: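 HEK 293 microsomal membranes expressing human 5-HT1Dα or 5-HT1Dβ, in 50 mM Tris-HCl buffer with 4 mM CaCl2, 0.1% ascorbic acid, pargyline and leupeptine. [3H]-5-HT (final 0.01-150 nM) incubated with membranes and displacer for 30 min at 25 °C. Glass-fibre filtration, then scintillation counting. Nonspecific binding taken with 10^-5 M 5-HT. Nonlinear least-squares fitting (EBDA/LIGAND); mean ± SEM, n=3.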

[2] = target: T1, 5-hydroxytryptamine receptor 1D; test: (§1) Compound was tested for binding affinity against cloned human 5-hydroxytryptamine 1D receptor alpha expressed in CHO-K1 cells.; format: cell-based
Summary of the method: (§2)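 CHO cell membranes expressing cloned human 5-HT1A, 5-HT1Dα or 5-HT1Dβ receptors, or rat D2 receptors (20-60 µg protein). Radioligands: [3H]-8-OH-DPAT (5-HT1A), [3H]-5-HT (5-HT1D), [3H]U-86170 (D2). Buffers at pH 7.4: 50 mM Tris/5 mM MgCl2 (5-HT1A); the same with 0.1% ascorbic acid (5-HT1D); 20 mM HEPES/10 mM MgSO4 (D2). Nonspecific binding defined with lisuride, serotonin and haloperidol respectively. 11 concentrations in duplicate, 1 h at room temperature (5-HT1D protected from light), filtration.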

[3] = Distribution coefficient (LogD) of compound reported; format: physicochemical; conditions: octanol/water
Summary of the method: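 log D calculated with Pallas version 1.2.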

Cavia porcellus [4] = test: The level of 5-HIAA (hypothalamus) measured by means of HPCL with electrochemical detection methods at 6.250 (umol/kg, sc); format: functional
Summary of the method: (§3)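 Male Dunkin-Hartley guinea pigs dosed sc in 0.25% methylcellulose (citric acid added for free bases), 5 mL/kg. Decapitated 60 min after dosing; prefrontal cortex and hypothalamus dissected on ice and stored at -80 °C. 5-HT and 5-HIAA measured by HPLC-electrochemical detection. Expressed as % of vehicle controls, mean ± SEM (n=4-5); ANOVA with Fisher's PLSD.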

Cavia porcellus [5] = test: The level of 5-HT (prefrontal cortex) measured by means of HPCL with electrochemical detection methods at 6.250 (umol/kg, sc); format: functional; summary of the method: as §3
Cavia porcellus [6] = test: Effect of 6.250 (umol/kg, sc) compound on guinea pig rectal temperature (Hypothermia); format: functional
Summary of the method: (§4)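 Male guinea pigs housed individually at least 1 h before testing, groups of five. Compound given sc in 0.25% methylcellulose (equimolar citric acid for free bases), 5 mL/kg. Rectal probe inserted 3-4 cm; temperature read before dosing and at 60 min. Reported as change from the 0 min value, mean ± SEM (n=4-5).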

Cavia porcellus [7] = test: The level of 5-HIAA (prefrontal cortex) measured by means of HPCL with electrochemical detection methods at 6.250 (umol/kg, sc); format: functional; summary of the method: as §3
Cavia porcellus [8] = test: Effect of 50(umol/kg, sc) compound on guinea pig rectal temperature; Hypothermia 0-60 delta degree C; format: functional; summary of the method: as §4
Cavia porcellus [9] = test: Effect of 12.5 (umol/kg, sc) compound on guinea pig rectal temperature; Hypothermia 0-60 delta degree C; format: functional; summary of the method: as §4
Cavia porcellus [10] = test: The level of 5-HT (hypothalamus) measured by means of HPCL with electrochemical detection methods at 50(umol/kg, sc); format: functional; summary of the method: as §3
[11] = target: T1, 5-hydroxytryptamine receptor 1D; test: as §1; format: cell-based; remark: listed apart in the source
Summary of the method: as §2, with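 “protein).” for “protein). Radioligands: [3H]-8-OH-DPAT (5-HT1A), [3H]-5-HT (5-HT1D), [3H]U-86170 (D2).”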

[12] = target: T2, 5-hydroxytryptamine receptor 1A (Homo sapiens, UniProt P08908); test: Compound was tested for binding affinity against cloned human 5-hydroxytryptamine 1A receptor expressed in CHO-K1 cells.; format: cell-based
T2 sequence (P08908 whole entry): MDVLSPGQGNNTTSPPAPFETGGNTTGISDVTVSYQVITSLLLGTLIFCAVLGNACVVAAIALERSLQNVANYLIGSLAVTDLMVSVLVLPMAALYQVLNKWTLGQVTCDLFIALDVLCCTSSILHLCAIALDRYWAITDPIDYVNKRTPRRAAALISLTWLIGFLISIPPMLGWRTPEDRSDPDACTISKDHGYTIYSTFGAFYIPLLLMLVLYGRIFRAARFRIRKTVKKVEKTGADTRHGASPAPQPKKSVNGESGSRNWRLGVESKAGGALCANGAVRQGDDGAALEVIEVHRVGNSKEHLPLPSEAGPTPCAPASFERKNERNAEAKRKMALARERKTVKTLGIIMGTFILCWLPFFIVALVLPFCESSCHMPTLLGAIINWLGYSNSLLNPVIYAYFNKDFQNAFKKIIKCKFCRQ
Summary of the method: as §2, with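 “protein).” for “protein). Radioligands: [3H]-8-OH-DPAT (5-HT1A), [3H]-5-HT (5-HT1D), [3H]U-86170 (D2).”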

Cavia porcellus [13] = test: The level of 5-HT (prefrontal cortex) measured by means of HPCL with electrochemical detection methods at 50(umol/kg, sc); format: functional; summary of the method: as §3
[14] = target: 5-hydroxytryptamine receptor 1B (Homo sapiens, UniProt P28222); test: Compound was tested for binding affinity against cloned human 5-hydroxytryptamine 1D receptor beta expressed in CHO-K1 cells.; format: cell-based
Cavia porcellus [15] = test: The level of 5-HIAA (hypothalamus) measured by means of HPCL with electrochemical detection methods at 50(umol/kg, sc); format: functional; summary of the method: as §3
Cavia porcellus [16] = test: The level of 5-HIAA (prefrontal cortex) measured by means of HPCL with electrochemical detection methods at 50(umol/kg, sc); format: functional; summary of the method: as §3

T1 sequence (P28221 whole entry): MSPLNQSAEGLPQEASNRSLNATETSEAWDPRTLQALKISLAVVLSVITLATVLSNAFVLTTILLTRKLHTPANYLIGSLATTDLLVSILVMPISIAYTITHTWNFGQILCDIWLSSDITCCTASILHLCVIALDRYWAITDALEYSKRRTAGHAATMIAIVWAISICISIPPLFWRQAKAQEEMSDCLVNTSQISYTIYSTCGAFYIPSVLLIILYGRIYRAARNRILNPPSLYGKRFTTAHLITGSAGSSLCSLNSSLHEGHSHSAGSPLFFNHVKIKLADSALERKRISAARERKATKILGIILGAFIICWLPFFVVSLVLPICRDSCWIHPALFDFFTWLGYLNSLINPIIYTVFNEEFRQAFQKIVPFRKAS
Sequence of 5-hydroxytryptamine receptor 1B (P28222 whole entry): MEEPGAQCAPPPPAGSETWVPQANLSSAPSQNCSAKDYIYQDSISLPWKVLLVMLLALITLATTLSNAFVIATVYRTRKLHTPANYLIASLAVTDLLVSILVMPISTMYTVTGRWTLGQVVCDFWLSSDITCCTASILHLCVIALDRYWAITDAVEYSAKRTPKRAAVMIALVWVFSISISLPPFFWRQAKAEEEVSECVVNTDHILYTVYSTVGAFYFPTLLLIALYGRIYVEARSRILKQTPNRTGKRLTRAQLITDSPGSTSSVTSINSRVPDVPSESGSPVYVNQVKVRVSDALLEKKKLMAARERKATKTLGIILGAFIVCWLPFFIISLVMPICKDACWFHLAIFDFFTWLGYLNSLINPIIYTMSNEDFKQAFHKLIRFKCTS

CCN(CC)CCc1c[nH]c2ccc(O)cc12
IC50 [1]: 77 nM
IC50 [2]: 77 nM
logD [3]: 0.28

CCN(CC)CCc1c[nH]c2ccc(OCc3ccccc3)cc12
IC50 [1]: 110 nM
IC50 [2]: 110 nM
logD [3]: 2.18

CCCN(CCC)C1CCc2cccc(O)c2C1 (stereo unspecified) [8-OH-DPAT]
Others (Cavia porcellus [4]): 37%
Others (Cavia porcellus [5]): 126%
Others (Cavia porcellus [6]): 0.22
Others (Cavia porcellus [7]): 34%

COc1ccc(CNC(=O)/C=C/c2ccc3[nH]cc(CCN(C)C)c3c2)cc1
Others (Cavia porcellus [8]): -2.62
Others (Cavia porcellus [9]): -1.62
Others (Cavia porcellus [10]): 121%
Ki [11]: 0.3 nM
Ki [12]: 1.3 nM
Others (Cavia porcellus [13]): 94%
Ki [14]: 0.2 nM
Others (Cavia porcellus [15]): 49%
Others (Cavia porcellus [16]): 37%
logD [3]: 1.71

CCCN(CCC)CCc1c[nH]c2ccc(OCc3ccccc3)cc12
IC50 [1]: 470 nM
IC50 [2]: 470 nM
logD [3]: 3.08

CCCN(CCC)CCc1c[nH]c2ccc(O)cc12
IC50 [1]: 820 nM
IC50 [2]: 820 nM
logD [3]: 1.24
